# Screens from PubChem.
# ABCB1 block = blocks JC-1 efflux by human ABCB1 transporter; inhibition, % at 6.6 µM; CCRF-Adr cells, flow cytometry; 0.067% of 190,000 active; in the data active means inhibition above about 40%;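 further: higher value means more JC-1 retained so stronger ABCB1 efflux block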
# Furin inhibitor = human furin inhibition | AID 463115 | P09958 | 0.061% of 220,000 active | purified furin, fluorogenic substrate cleavage | inhibition, % at 20 µM or 30 µM; in the data active means inhibition above about 25%
# HSV replic up = increases HSV replication in cells | 0.005% of 220,000 active | AID 1956 | maximum fold increase | HSV replication augmentation in cells, fold increase; in the data active means maximum fold increase above about 1.5; inconclusive means no clear call, values can overlap the other calls; tested in PC3 cells
# ABCG2 block = inhibitors of human ABCG2 transporter, ABCB1 counter-screen. IgMXP3 cells, JC-1 efflux, flow cytometry. inhibition, % at 6.6 µM. 0.1% of 190,000 active. AID 1325;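 active means inhibition above 80%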
#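 Incubation: cells with compound and JC-1, 10 min at 25 °C, rotating, no wash / Test system: IgMXP3 (ABCG2) plus far-red-tagged CCRF-Adr (ABCB1) cells / Compound dosing: one concentration, 6.6 µM final / Also added: JC-1 fluorescent substrate / Evaluation: efflux inhibition in percent versus controls / Detection: flow cytometry, 530 nm JC-1 signal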
# Arbovirus inh = arbovirus infection inhibition | arbovirus infection cell-based antiviral screen | inhibition, % at 10 µM | 0.37% of 200,000 active; in the data active means inhibition above about 30%
# p47phox inh = blocks human p47phox regulatory protein of NADPH oxidases. inhibition, % at 24.7 µM. p47phox/p22phox peptide binding, fluorescence polarization, 2 h. P14598. 0.53% of 220,000 active. AID 1274;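 active means inhibition above about 30%, limit read from the data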
# Numbers stand for hits; n = inactive; u = inconclusive; x = no result shown; + = active, no number; ! = a repeat was not active. This is a sample that favours compounds with a hit; in the whole collection about 0.95% have one here.
SMILES,ABCB1 block,Furin inhibitor,HSV replic up,ABCG2 block,Arbovirus inh,p47phox inh
CC(CCc1ccccc1)NC(=O)C1CCCN(C(=O)c2cc3sccc3n2C)C1 (stereo not drawn),n,n,n,n,n,n
CCOC(=O)Cn1c(=O)cnc2ccccc21,n,n,n,n,n,32
CCOC(=O)c1c(/N=C/C2=C(O)CCCC2=O)sc2c1CCCC2,x,n,n,x,x,n
COC(=O)c1c(-c2ccccc2)csc1N1C(=O)Nc2ccccc2N1O,n,n,n,n,35.7,n
COc1ccc(OCC(=O)N/N=C/c2ccsc2)cc1,n,n,n,n,n,73.8
c1ccc2[nH]c(-c3ccnc4ccccc34)nc2c1,n,n,n,n,n,+!
CC1=C(C(=O)OCC(Br)(Br)Br)C(c2cccc([N+](=O)[O-])c2)NC(=O)N1CCCC(=O)O (stereo not drawn),x,x,n,x,x,x
COc1nc(N/N=C/c2ccc(-c3cccc([N+](=O)[O-])c3)o2)nc(N2CCOCC2)n1,n,n,n,n,n,76.1
COc1ccc2cc(C(=O)NCC(=O)O)sc(=O)c2c1OC,n,n,x,n,n,n
COc1ccccc1NC(=O)c1ccc(CN2CCOCC2)cc1,n,n,n,n,n,66
COc1cc(NC(=O)c2cc(C)on2)cc(C(=O)Nc2cccc(C(F)(F)F)c2)c1,x,n,n,x,x,43
Cn1cc(CN2CCN(c3ccccc3)CC2)c2ccccc21,n,n,n,n,35.8,n
O=C(NCCN1CCOCC1)C1CCN(S(=O)(=O)N2CCCC2)CC1,n,n,n,n,n,n
COc1ccc(-n2c(SCC(=O)N3CCc4ccccc43)nnc2-c2c[nH]c3ccccc23)cc1,n,n,x,n,n,52
Cc1cnc(NC(=O)CSc2nc3ccccc3s2)s1,n,n,n,n,n,n
CC(C)(C)SCCNC(=O)Nc1ccccc1,n,n,n,n,n,n
CCOC(=O)c1oc2cccc(O)c2c1C,n,n,n,n,n,n
Nc1cc(Cl)ccc1N1C(=O)CCC1=O,x,n,n,x,x,31
Cc1c(-c2ccccc2)oc2c(C(=O)OCC(=O)Nc3ccc(F)cc3)cccc2c1=O,n,n,n,n,n,n
CN1CCN(NC(=S)NC2CCCCC2)CC1,n,n,n,n,n,n
CCN1CCN(Cc2ccc(NC(=O)c3ccc(C)c(NC(=O)c4cc(-c5ccc(Br)cc5)n[nH]4)c3)cc2C(F)(F)F)CC1,x,n,n,x,x,63
O=[N+]([O-])c1cccc(-c2nc3ccccc3s/c2=N/O)c1,x,n,n,x,x,n
CCOC(=O)/C(C#N)=C\c1ccc(O)c(OC)c1,n,n,n,n,n,n
CCn1c(SCC(=O)N2CCc3ccccc32)nnc1-c1c[nH]c2ccccc12,n,n,n,n,n,n
OC(CNC1CCCCC1)CNC1CCCCC1,n,n,n,n,39.2,n
SMILES,ABCB1 block,Furin inhibitor,HSV replic up,ABCG2 block,Arbovirus inh,p47phox inh
O=C1CCCC/C1=N\Nc1ccc(OCc2ccccc2)cc1,n,n,n,n,n,n
CCCCOP(=O)(c1ccc(N(C)C)cc1)C(Nc1ccccc1)c1ccccc1 (stereo not drawn),n,n,n,n,n,n
CCOc1ccc(CCNS(=O)(=O)c2cnc[nH]2)cc1OCC,n,n,n,n,n,62
CN1CCN(S(=O)(=O)c2ccc(N3CCN(S(=O)(=O)/C=C/c4ccccc4)CC3)nc2)CC1,n,n,n,n,n,39.7
CC(CCc1ccccc1)NC(=O)c1cc2sccc2n1C (stereo not drawn),n,n,n,n,42.0,n
CCOC(=O)c1cccc(NC(=O)c2cccnc2)c1,n,n,n,n,n,n
CCN1CCN(Cc2ccc(NC(=O)c3cc(NC(=O)c4cncc(-c5ccc(C#N)cc5)c4)cc(OC)c3)cc2C(F)(F)F)CC1,x,n,n,x,x,69
CCOc1cc(N2CCOCC2)c(OCC)cc1NC(=O)COc1ncnc2ccccc12,n,n,n,n,n,n
Nc1ccc(-n2nnnc2-c2ccco2)cc1,n,n,x,n,n,59
Cc1ccc(Sc2ccc(N)cn2)cc1,x,n,n,x,x,n
Cc1cnc(NC(=O)c2ccc(-c3nc4ccccc4s3)o2)s1,n,n,n,n,51,n
CCOc1cc(/C=C2/C(=N)N3OC(C)=CC3=NC2=O)ccc1OCCOc1ccccc1,n,n,n,n,n,n
NC(=O)[C@@H]1CCCN1Cc1nc(-c2cccs2)no1,n,n,n,n,n,n
CN1CCN(C(=O)c2cc3sc4ccccc4c3s2)CC1,x,n,n,x,x,n
COc1cc(NC(=O)c2csc(N)n2)cc(C(=O)Nc2cccc(C(F)(F)F)c2)c1,x,n,n,x,x,n
N#Cc1ccccc1Cn1c(=O)n(Cc2ccc(C(=O)NCc3ccco3)cc2)c(=O)c2ccccc21,n,n,n,n,n,30
COc1ccc(-c2cnnc(N/N=C/c3ccc(-c4ccc([N+](=O)[O-])cc4)o3)n2)cc1,n,n,n,n,n,59.6
O=C(NCCN1CCOCC1)c1csc2c1CCCC2,n,n,n,n,n,71
CC1CC(C)CN(CCCNC(=O)c2csc3c2CCCC3)C1 (stereo not drawn),n,n,n,n,n,n
CCOC1=C/C(=C/c2c(N)n3nc(-c4ccccc4)sc3nc2=O)C=CC1=O,n,n,x,n,33,n
COc1ccc(Cl)cc1C(=O)C1CCCN(Cc2cnc(N3CCOCC3)s2)C1 (stereo not drawn),n,n,n,n,n,47.1
O=C(COc1cccc(Br)c1)NN=C1c2ccccc2-c2ccccc21,n,n,n,n,n,68
CN1CCN(CC(O)COc2ccc(C34CC5CC(CC(C5)C3)C4)cc2)CC1 (stereo not drawn),n,n,n,n,n,73
CCCCOC(=O)c1ccc(NC(=O)Nc2ccc(OC)c(OC)c2)cc1,n,n,n,n,n,n
CCc1ccc(S(=O)(=O)c2ccc(-n3nc(C)cc3N)cc2)cc1,n,n,n,n,33,n
CCCOP(=O)(c1ccc(N(C)C)cc1)C(Nc1ccccc1)c1ccc(N(C)C)cc1 (stereo not drawn),n,28.0,n,n,n,n
CC(C)S(=O)(=O)c1csc(NC(=O)Nc2cccc([N+](=O)[O-])c2)c1Cl,x,n,n,x,x,n
CCOC(=O)c1c(-c2ccccc2)csc1N1C(=O)Nc2ccccc2N1O,n,n,n,n,n,n
